According to ChEMBL document CHEMBL1154765, “A series of alpha-amino acid ester prodrugs of camptothecin: in vitro hydrolysis and A549 human lung carcinoma cell cytotoxicity” (J Med Chem, 2010):

Columns and labels:
[1] = Stability in phosphate buffer assessed as half life of prodrug hydrolysis at 5 mg at pH 7.4 by HPLC; assay type: physicochemical; conditions: in vitro
Procedure, shortened: (§1)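 In 100 mM sodium phosphate buffer, 5 mg prodrug per 2 mL, shaken at 37 °C, triplicate runs. Timed aliquots dried, taken up in methanol, and quantified by HPLC with fluorescence detection. Prodrug loss fit to first-order decay, Ct versus C0; half-life obtained from the rate constant.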

[2] = Stability in phosphate buffer assessed as half life of camptothecin formation at 5 mg at pH 7.4 by HPLC; assay type: physicochemical; conditions: in vitro
Procedure, shortened: (§2)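 Prodrug (5 mg) in 2 mL 100 mM sodium phosphate buffer on shaker at 37 °C, in triplicate. Aliquots taken at set times, dried, reconstituted in methanol, and analysed by HPLC with fluorescence detection. CPT appearance fit to first-order kinetics, Ct versus C∞; half-life derived from the rate constant.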

[3] = Stability in phosphate buffer assessed as half life of camptothecin formation at 5 mg at pH 7 by HPLC; assay type: physicochemical; procedure, shortened: as §2
[4] = Stability in phosphate buffer assessed as half life of prodrug hydrolysis at 5 mg at pH 6.6 by HPLC; assay type: physicochemical; conditions: in vitro; procedure, shortened: as §1
[5] = Stability in phosphate buffer assessed as half life of prodrug hydrolysis at 5 mg at pH 7 by HPLC; assay type: physicochemical; procedure, shortened: as §1
A549 = assay: Cytotoxicity against human A549 cells after 48 hrs by MTT method; assay type: functional, cell-based; conditions: A549, 48 h
Procedure, shortened: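 A549 cells grown in DMEM/F-12 with 10% FBS, 37 °C, 5% CO2; seeded 10,000 cells/well, attached 24 h, then exposed in triplicate to 30 dilutions for 48 h. Washed with PBS, MTT added 5 h at 37 °C in dark, crystals dissolved in SDS/DMF:water, absorbance 570 nm (reference 690 nm). Viability relative to drug-free controls; IC50 from variable-slope sigmoidal fit.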

[6] = Stability in phosphate buffer assessed as half life of camptothecin formation at 5 mg at pH 6.6 by HPLC; assay type: physicochemical; conditions: in vitro; procedure, shortened: as §2

| Structure (SMILES) | t1/2 [1] [h] | t1/2 [2] [h] | t1/2 [3] [h] | t1/2 [4] [h] | t1/2 [5] [h] | IC50 (A549) [nM] | t1/2 [6] [h] |
| --- | --- | --- | --- | --- | --- | --- | --- |
| CC[C@@]1(OC(=O)CN)C(=O)OCc2c1cc1n(c2=O)Cc2cc3ccccc3nc2-1 | 1.774 | 10.79 | 11.26 | 2.564 | 1.802 | 12.2 | 11.54 |
| CCC[C@@H](N)C(=O)O[C@]1(CC)C(=O)OCc2c1cc1n(c2=O)Cc2cc3ccccc3nc2-1 | 2.926 | 32.31 | 36.7 | 4.652 | 4.119 | 5.2 | 38.26 |
| CC[C@@H](N)C(=O)O[C@]1(CC)C(=O)OCc2c1cc1n(c2=O)Cc2cc3ccccc3nc2-1 | 2.934 | 25.34 | 26.27 | 4.68 | 3.197 | 4.1 | 28.25 |
| CC[C@@]1(OC(=O)[C@@H](C)N)C(=O)OCc2c1cc1n(c2=O)Cc2cc3ccccc3nc2-1 | 2.496 | 15.47 | 16.3 | 4.336 | 2.828 | 120 | 21.31 |
| CC[C@@]1(O)C(=O)OCc2c1cc1n(c2=O)Cc2cc3ccccc3nc2-1 [CAMPTOTHECIN] |  |  |  |  |  | 5.38 |  |
